Screening results from PubChem BioAssay.
The list is not random: actives were taken first. Their share in the collection is about 5.1%.
STAT3 activator = increases IL-6 driven STAT3 reporter signal; activation (% of control), % at 5.6 µM; U3A cells, IL-6 STAT3-luciferase reporter, luminescence; 100% = signal with IL-6 EC80 alone; AID 871; 190,000 tested, 0.91% active;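 active = activation above the screen-wide mean of compound activation plus 3 SD, cut at about 130% in these data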;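 also: 0% = background luminescence of wells with medium and substrate only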
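Material: human U3A cells carrying STAT3-luciferase construct. Measured by: reporter luminescence signal. Timing: compound 1 h, then IL-6 6 h at 37 °C.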
STAT1 act = increases IFN-gamma driven STAT1 reporter signal; AID 932; activation (% of control), % at 5.5 µM; NIH 3T3 STAT1-luciferase reporter, luminescence; 100% = IFN-gamma alone, no compound; 200,000 tested, 2.6% active;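 active = activation above the screen-wide mean activation plus 3 SD, cut at about 130% in these data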;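 also: raw ratio to IFN-gamma control signal so 100% means no change and 0% no light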
APP 5'UTR act = APP 5'UTR luciferase reporter activation; SH-SY5Y APP 5'UTR luciferase reporter, luminescence; zero percent = DMSO vehicle wells; activation, % at 2 µM; 190,000 tested, 1% active;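 active = activation above a set limit, based on mean plus 3 SD of controls, cut at about 140% in these data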
STAT3 inh = reduces IL-6 driven STAT3 reporter signal; U3A cells, IL-6 STAT3-luciferase reporter, luminescence; host cell line lacks STAT1; inhibition, % at 5.5 µM; 190,000 tested, 0.89% active; AID 862;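 active = inhibition above the mean inhibition across all screened compounds plus 3 SD, cut at about 44% in these data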;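 also: 0% = DMSO only wells and 100% = 100 µM nifuroxazide control wells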
STAT1 blocker = inhibitors of IFN-gamma induced STAT1 signaling; NIH 3T3 STAT1-luciferase reporter, luminescence; inhibition, % at 5.5 µM; 200,000 tested, 0.35% active;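 active = inhibition above a set limit, the mean inhibition across all tested compounds plus 3 SD, cut at about 34% in these data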;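 also: 0% = IFN-gamma with DMSO and 100% = IFN-gamma with 300 µM nifuroxazide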
NF-kB neuron act = NF-kB expression increase, human neuronal cells | NF-kB reporter expression; stronger effect = higher value | fold change at 12.5 µM | 190,000 tested, 1.6% active | AID 1239; in the data active = fold change above about 3.3
* marks the source's active call; other numbers are inactive results.

What do the screens show for `Oc1ccccc1Nc1ncnc2c1oc1ccccc12`?
STAT3 activator: 158*; STAT1 act: 110; APP 5'UTR act: -3; STAT3 inh: -66; STAT1 blocker: -11; NF-kB neuron act: 1.3

What do the screens show for `Cc1cccc2[nH]c(CN(C)C(=O)CC3C(=O)NCCN3CC(C)(C)C)nc12` (configuration not stated)?
STAT3 activator: 98; STAT1 act: 95; APP 5'UTR act: 5; STAT3 inh: 6; STAT1 blocker: 4; NF-kB neuron act: 1.1

How did N#Cc1ccc(NC(=O)CCc2nc3ccccc3s2)cc1 do in these assays?
STAT3 activator: 104; STAT1 act: 104; APP 5'UTR act: 11; STAT3 inh: -4; STAT1 blocker: -5; NF-kB neuron act: 1.1

What do the screens show for `CC(C)CN(C(=O)COC(=O)Cc1c[nH]c2ccccc12)C1CCS(=O)(=O)C1` (configuration not stated)?
STAT3 activator: 133*; STAT1 act: 94; APP 5'UTR act: 11; STAT3 inh: -35; STAT1 blocker: 6; NF-kB neuron act: 1.3

How did CCn1ccc(C(=O)Nc2ccccc2SC)n1 do in these assays?
STAT3 activator: 111; STAT1 act: 140*; APP 5'UTR act: 37; STAT3 inh: 1; STAT1 blocker: -45; NF-kB neuron act: 1.5

How did CNc1ccccc1C(C)(C)c1cc(-c2cccc(Br)c2)no1 do in these assays?
STAT3 activator: 96; STAT1 act: 72; APP 5'UTR act: -11; STAT3 inh: 9; STAT1 blocker: 30; NF-kB neuron act: 0.62

Results for COCCNc1nc2sc3c(c2c(=O)n1Cc1ccco1)CCCCC3 ?
STAT3 activator: 111; STAT1 act: 129*; APP 5'UTR act: 91; STAT3 inh: -11; STAT1 blocker: -32; NF-kB neuron act: 1.9

What do the screens show for `Cc1cc2ncc(-c3cccc(Cl)c3)cn2n1`?
STAT3 activator: 122; STAT1 act: 129*; APP 5'UTR act: 49; STAT3 inh: -24; STAT1 blocker: -32; NF-kB neuron act: 1.9

Results for Cn1ccnc1SCC(=O)c1cccc(Br)c1 ?
STAT3 activator: 121; STAT1 act: 113; APP 5'UTR act: 46; STAT3 inh: -18; STAT1 blocker: -14; NF-kB neuron act: 1.5

How did Fc1ccc(/C=N/Nc2ncnc3nc[nH]c23)cc1F do in these assays?
STAT3 activator: 85; STAT1 act: 118; APP 5'UTR act: 33; STAT3 inh: 18; STAT1 blocker: -20; NF-kB neuron act: 1.9

How did Cc1nn(C)c(C)c1/C=N/NC(=O)c1csc2ccccc12 do in these assays?
STAT3 activator: 107; STAT1 act: 114; APP 5'UTR act: -10; STAT3 inh: -5; STAT1 blocker: -16; NF-kB neuron act: 1.2

What do the screens show for `COc1ccc(C2=Nn3c(nnc3-c3ccccc3)SC2)cc1OC`?
STAT3 activator: 134*; STAT1 act: 98; APP 5'UTR act: -4; STAT3 inh: -44; STAT1 blocker: 2; NF-kB neuron act: 0.88

How did O=C(c1cc2ccccc2o1)c1cccs1 do in these assays?
STAT3 activator: 102; STAT1 act: 145*; STAT3 inh: 0; STAT1 blocker: -53; NF-kB neuron act: 2.3

How did COC(=O)c1ccc(N/C=C/C(=O)c2ccc(OC)c(OC)c2)cc1 do in these assays?
STAT3 activator: 99; STAT1 act: 111; APP 5'UTR act: 13; STAT3 inh: 9; STAT1 blocker: -12; NF-kB neuron act: 1.1

How did C=CCn1c(C)cc(C(=O)COc2ncnc3sccc23)c1C do in these assays?
STAT3 activator: 71; STAT1 act: 107; APP 5'UTR act: 182*; STAT3 inh: 42; STAT1 blocker: -7; NF-kB neuron act: 2.8

What do the screens show for `CSc1ccccc1C(=O)C1CCCN(C(=O)CCN2CCCO2)C1` (configuration not stated)?
STAT3 activator: 100; STAT1 act: 102; APP 5'UTR act: 16; STAT3 inh: 11; STAT1 blocker: -3; NF-kB neuron act: 1.1

What do the screens show for `CC(C)C(Nc1ncnc2c1oc1ccccc12)C(=O)O` (configuration not stated)?
STAT3 activator: 124; STAT1 act: 91; APP 5'UTR act: 17; STAT3 inh: -22; STAT1 blocker: 8

Results for N/C(=N\OC(=O)c1ccc(Br)o1)c1ccccn1 ?
STAT3 activator: 96; STAT1 act: 119; APP 5'UTR act: 149*; STAT3 inh: 9; STAT1 blocker: -24; NF-kB neuron act: 3.7*

Results for CC(CCc1ccccc1)NC(=O)C(=O)Nc1ccccc1 (configuration not stated) ?
STAT3 activator: 108; STAT1 act: 140*; APP 5'UTR act: 56; STAT3 inh: -5; STAT1 blocker: -44; NF-kB neuron act: 2

How did CCCCSc1nnc2c(n1)[nH]c1ccccc12 do in these assays?
STAT3 activator: 80; STAT1 act: 140*; APP 5'UTR act: 30; STAT3 inh: 21; STAT1 blocker: -43; NF-kB neuron act: 2.3

What do the screens show for `COc1ccc(NC(=O)c2ccc3c(c2)OCO3)cc1Cl`?
STAT3 activator: 71; STAT1 act: 121; APP 5'UTR act: 138*; STAT3 inh: 39; STAT1 blocker: -23; NF-kB neuron act: 5*

What do the screens show for `CCOC(=O)c1sc(NC(=O)C2CC2)cc1C`?
STAT3 activator: 86; STAT1 act: 96; APP 5'UTR act: 15; STAT3 inh: 24; STAT1 blocker: 5; NF-kB neuron act: 1

How did CCOC(=O)c1sc(NC(=O)c2ccc(Cl)s2)cc1C do in these assays?
STAT3 activator: 101; STAT1 act: 132*; APP 5'UTR act: 76; STAT3 inh: 8; STAT1 blocker: -35; NF-kB neuron act: 2.1

What do the screens show for `Cc1nnsc1C(=O)NC(C)C12CC3CC(CC(C3)C1)C2` (configuration not stated)?
STAT3 activator: 108; STAT1 act: 107; APP 5'UTR act: 8; STAT3 inh: -2; STAT1 blocker: -8; NF-kB neuron act: 0.98

Results for COc1cccc(C(=O)Nc2nnc(-c3cccs3)s2)c1 ?
STAT3 activator: 52; STAT1 act: 102; APP 5'UTR act: 56; STAT3 inh: 58*; STAT1 blocker: -2; NF-kB neuron act: 3.3

How did Cc1ccc(-c2nc3ccccc3n2C)o1 do in these assays?
STAT3 activator: 83; STAT1 act: 130*; APP 5'UTR act: 46; STAT3 inh: 26; STAT1 blocker: -32; NF-kB neuron act: 3.6*

Results for CC(C)CC(=O)Nc1ccc(-c2nnn(CC(=O)NCc3ccco3)n2)cc1 ?
STAT3 activator: 117; STAT1 act: 129*; APP 5'UTR act: 64; STAT3 inh: -12; STAT1 blocker: -33; NF-kB neuron act: 1.7
